Compound activity as filed in PubChem.
This is a sample that favours compounds with a hit; in the whole collection about 1.6% have one here.
procasp3 activ: activators of human procaspase-3 D3A mutant, primary screen, biochemical, absorbance, PC-3 D3A mutant, single concentration; Caspase-3 (Homo sapiens), P42574; recombinant procaspase-3 D3A, Ac-DEVD-pNA absorbance 405 nm; activation, % at 8.5 µM; 0.11% of 330,000 active;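 active means activation above the mean of all tested compounds plus 3 SD, cut at about 21% in these data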;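 further: 0% = DMSO alone and 100% = DMSO wells spiked with extra 5 µM PC-3 D3A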
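System: Procaspase-3 D3A mutant. Medium: Zinc-free 300 mM NaCl, 50 mM HEPES, 0.01% Triton X-100. Schedule: 1 h preincubation plus 2 h reaction at 25 °C. Measured by: 405 nm absorbance of p-nitroaniline, reads at 0 and 120 min. Read-out: percent activation relative to control range.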
PLC-beta3 inh: human PLC-beta3 inhibitors, primary screen, biochemical, fluorescence; AID 720704, 2013; Purified PLC-beta3, fluorogenic substrate; 0.18% of 370,000 active; inhibition, % at 12.2 µM; in the data active means inhibition above about 11%;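 further: 0% = median of compound wells on plate and 100% = full blocker control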
Target sequence (Q01970 whole entry, looked up): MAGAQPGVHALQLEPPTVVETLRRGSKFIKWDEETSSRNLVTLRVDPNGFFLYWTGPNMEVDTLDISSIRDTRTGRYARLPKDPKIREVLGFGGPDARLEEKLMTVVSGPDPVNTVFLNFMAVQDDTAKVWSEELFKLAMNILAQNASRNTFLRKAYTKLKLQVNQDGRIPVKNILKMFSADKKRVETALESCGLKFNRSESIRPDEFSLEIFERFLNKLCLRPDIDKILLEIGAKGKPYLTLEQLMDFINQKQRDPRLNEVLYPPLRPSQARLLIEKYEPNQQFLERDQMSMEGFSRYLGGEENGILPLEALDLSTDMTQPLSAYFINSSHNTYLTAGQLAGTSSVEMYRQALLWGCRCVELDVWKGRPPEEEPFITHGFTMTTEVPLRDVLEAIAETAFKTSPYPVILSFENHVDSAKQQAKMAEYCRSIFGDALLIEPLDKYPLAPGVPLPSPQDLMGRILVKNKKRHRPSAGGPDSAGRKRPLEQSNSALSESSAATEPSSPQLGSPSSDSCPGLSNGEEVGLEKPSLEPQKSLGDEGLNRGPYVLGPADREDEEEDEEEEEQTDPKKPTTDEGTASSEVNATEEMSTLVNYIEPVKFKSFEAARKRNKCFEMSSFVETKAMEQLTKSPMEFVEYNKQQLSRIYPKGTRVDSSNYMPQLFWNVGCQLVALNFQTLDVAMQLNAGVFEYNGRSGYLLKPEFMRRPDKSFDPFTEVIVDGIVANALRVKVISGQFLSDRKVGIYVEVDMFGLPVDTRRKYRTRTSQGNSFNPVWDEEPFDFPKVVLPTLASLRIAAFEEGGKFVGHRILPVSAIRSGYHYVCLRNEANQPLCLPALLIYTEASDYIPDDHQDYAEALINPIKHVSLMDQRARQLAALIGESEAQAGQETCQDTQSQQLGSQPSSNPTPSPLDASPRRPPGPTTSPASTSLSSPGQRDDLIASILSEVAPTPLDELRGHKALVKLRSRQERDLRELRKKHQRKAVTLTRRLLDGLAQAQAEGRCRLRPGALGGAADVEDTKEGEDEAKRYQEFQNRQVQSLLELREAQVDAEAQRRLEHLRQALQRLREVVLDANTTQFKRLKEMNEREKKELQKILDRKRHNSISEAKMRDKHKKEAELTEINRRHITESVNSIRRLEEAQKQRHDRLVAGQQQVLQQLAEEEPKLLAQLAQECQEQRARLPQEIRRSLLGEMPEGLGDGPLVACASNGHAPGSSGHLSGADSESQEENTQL
PLC-gamma1 inh: PLC-gamma1 enzyme inhibitors, primary screen, biochemical, fluorescence, purified enzyme | fluorogenic substrate | 1-phosphatidylinositol 4,5-bisphosphate phosphodiesterase gamma-1 (Homo sapiens), P19174 | inhibition, % at 12.2 µM | 0.84% of 370,000 active; in the data active means inhibition above about 9.5%
proCasp7 act: procaspase-7 activators, primary screen, counter-screen for procaspase-3 activator project, biochemical, absorbance, HTS, human. Caspase-7 (Homo sapiens), P55210. recombinant procaspase-7, Ac-DEVD-pNA absorbance 405 nm; D23A/D198A/D206A triple mutant, cannot self-cleave; scale: DMSO 0, 5 µM enzyme 100. activation, % at 8.5 µM. 0.093% of 330,000 active;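 active means percent activation above the screen-wide mean plus 3 SD, cut at about 25% in these data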
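Detection: p-Nitroaniline absorbance at 405 nm, read at 0 and 120 min; system: Uncleavable procaspase-7 mutant enzyme; evaluation: % activation from two-timepoint absorbance difference, scaled to controls; times: 1 h enzyme–compound preincubation and 2 h substrate reaction, both 25 °C; buffer or medium: Zinc-free HEPES pH 7.4 with 300 mM NaCl, 0.01% Triton X-100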
sPLA2-III inh: human group III sPLA2 inhibitors, primary screen, biochemical, QFRET, BODIPY PC-A2 liposome substrate; 0.56% of 370,000 active; inhibition, % at 12.2 µM; QFRET BODIPY PC-A2 liposome hydrolysis, fluorescence;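 active means inhibition above mean plus 3 SD of compounds lying within the high and low control bounds, cut at about 19% in these data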;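 further: 0% = median of test compound wells and 100% = no enzyme DMSO wells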
PC3 D3A act: procaspase-3 activators, counter-screen for dual procaspase-3/7 activator project, biochemical, absorbance, PC-3 D3A mutant, human; activation, % at 8.5 µM; shares compounds with proCasp7 act; 290 tested, under 10 active; recombinant PC-3 D3A, Ac-DEVD-pNA absorbance 405 nm; aspartates 9, 28, 175 changed to alanine; 100% = enzyme control;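 active means mean percent activation across triplicates above a set limit taken from the earlier primary procaspase-3 screen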;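 further: 0% = DMSO wells and 100% = DMSO wells with 5 µM added PC-3 D3A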
PC7 dual conf: activation of procaspase-7 enzyme – biochemical, absorbance, human, dual procaspase-3/-7 activator project, confirmation | shares compounds with proCasp7 act | recombinant procaspase-7, Ac-DEVD-pNA absorbance 405 nm; D23A/D198A/D206A mutant that cannot self-cleave | activation, % at 8.5 µM | 290 tested, under 10 active;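 active means mean activation above a set limit carried over from the earlier primary screen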;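 further: 0% = DMSO only and 100% = DMSO with added 5 µM PC-7 enzyme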
* marks the source's active call; other numbers are inactive results; i = inactive; . = no result given.

SMILES	procasp3 activ	PLC-beta3 inh	PLC-gamma1 inh	proCasp7 act	sPLA2-III inh	PC3 D3A act	PC7 dual conf
Oc1ccc(C2=NN(c3ccccc3)C(c3ccc(F)cc3)C2)cc1 (stereo unspecified)	20	i	i	36*	-2	-30	-35
Nc1ccccc1-c1nc2ccccc2c(=O)o1	27*	-254	-225	34*	4	-30	-36
C=CCNC(=S)N/N=C/c1ccc(N(CC)Cc2ccccc2)cc1	24*	-94	-86	37*	9	-19	-14
CCc1noc(C)c1C(=O)Nc1ccc(-c2nnc3n2CCCCC3)cc1	-3	-10	0	3	9	.	.
C[C@@H]1CN([C@@H](C)CO)C(=O)CCCn2nncc2CO[C@H]1CN(C)C(=O)C1CCCCC1	.	0	3	.	4	.	.
COc1cccc(-c2cnc(C(O)c3ccc(Cl)c(Cl)c3)[nH]2)c1 (stereo unspecified)	.	0	-2	.	-5	.	.
CCC(c1nnnn1Cc1cccs1)N1CCN(c2nc3ccccc3s2)CC1 (stereo unspecified)	7	0	-1	2	-19	.	.
Cc1c(CCC(=O)NC2CC2)c(=O)oc2c(C)c(O)ccc12	28*	.	.	27*	.	-30	-36
COc1cccc(-c2cc3nc(-c4ccccc4)cc(N4CCC5(CC4)OCCO5)n3n2)c1	32*	i	i	38*	-20	-30	-37
CC(C)(C)N1Cc2nnn(CC3CCCCC3)c2-c2ccccc2S1(=O)=O	.	4	1	.	-2	.	.
N/C(=N\OCc1ccc([N+](=O)[O-])cc1)c1ccncc1	-4	1	0	-5	8	.	.
O=C(NNC(=O)c1c(O)c2ccccc2[nH]c1=O)c1ccccc1Br	12	-5	-2	1	6	.	.
COc1cccc(N(C(=O)c2snc(C(N)=O)c2N)C(C(=O)NCc2ccccc2)c2ccc(O)cc2)c1 (stereo unspecified)	33*	-145	-106	79*	-36	-4	-11
COc1ccc2c(-c3ccc(SC)cc3)c(-c3ccc(S(C)(=O)=O)cc3)sc2c1	43*	-138	-98	55*	5	-28	-34
Cc1ccnc(NS(=O)(=O)c2ccc(NC(=O)c3cccc(Cl)c3)cc2)n1	.	4	0	.	-7	.	.
O=C(c1ccccc1)C1CCN(C(=O)c2ccco2)CC1	0	-7	2	-10	-1	.	.
CCCn1c(=N)c(S(=O)(=O)c2ccccc2)cc2c(=O)n3ccccc3nc21	-26	-79	-58	42*	-5	-30	-33
O=C(c1cc2c(s1)-c1ccccc1OC2)N1CCc2ccccc2C1	12	-309	-230	27*	9	3	2
CCOC(=O)/C(C#N)=C1\C=CN(C)C(C)=N1	-4	2	5	7	6	.	.
COc1ccc2nc(NC(=O)c3sc4nc(C)cc(C)c4c3N)sc2c1	21	-110	-74	71*	1	-29	-36
Cn1c(CC(=O)Nc2ccccc2F)nnc1SCC(=O)Nc1nncs1	0	1	2	38*	-2	3	-1
